Laboratory results published in the EternaBench riboswitch data.

System: MS2 coat protein
Test: apparent Kd, MS2 coat protein; higher = weaker binding; RNA-MaP array; FMN 200 µM where present
Outline: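 SNAP-549-labelled MS2 coat protein, doubled from 0.7 or 1.5 nM to 3 µM, was titrated over designs transcribed by stalled E. coli RNA polymerase on Illumina sequencing-chip clusters. Titrations were run without and then with constant ligand in 100 mM Tris-HCl pH 7.5, 80 mM KCl, 4 mM MgCl2, BSA, DTT, yeast tRNA and Tween-20. The apparent Kd is the median of filtered per-cluster fits to green signal normalised to red-channel RNA signal and control-cluster median Fmax.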

[1] = designed as: OFF switch for flavin mononucleotide, no ligand
[2] = ligand present: flavin mononucleotide, designed as: OFF switch for flavin mononucleotide
[3] = designed as: ON switch for flavin mononucleotide, no ligand
[4] = ligand present: flavin mononucleotide, designed as: ON switch for flavin mononucleotide

| Sequence | apparent Kd [1] [nM] | apparent Kd [2] [nM] | apparent Kd [3] [nM] | apparent Kd [4] [nM] |
| --- | --- | --- | --- | --- |
| AAACAACAUGAGGAUCACCCAUGUAAGGAUAUGCGAGUUGGGUCAACGAAGGUUGAAGGCAGAAGGUAUAGGGU | 58.5 | 50.4 | – | – |
| GGACAUUUACAGAAGGGCAAAUUUUAUAUUGAAUAUUUAGUUCUGAUUUGCAGGAUAUGUUUUACAUGAGGAUCACCCAUGUCC | – | – | 59.9 | 27.9 |
| UUCAAGUCAGGAUAUCCAUAUUUCUGAUAUAACGGUACUUUGGAGAAGGGACAUGAGGAUCACCCAUGUAAUCU | 24.5 | 28.3 | – | – |
| UCGACGAAAGUCGAACGAUGUAGCAGAAGGACAUGAGGAUCACCCAUGUCAGCUGUAACAGCCAUGUAGGAUAUGCUACAUCGA | 3.96 | 5.54 | – | – |
| UUAUUAAGUGUGAGGAUAUGCUGGUCCUUGGAUCAGCAGAAGGCACAUGAGGAUCACCCAUGUAAUAUAUUUAU | 103 | 389 | – | – |
| AGGGAACAUGAGGAUCACCCAUGUGAGGAUAUACAAAAGAAAAGAAAAGAAAGAAGAAGUAGAAGGUACAAGAA | 28.2 | 35.5 | – | – |
| CUAUAUUAGUAGAAGGACGGAGAGUAUGUAGUCGUAGGAUAUACAUAAGACAUGAGGAUCACCCAUGUGUGUAUGUUGGGUAUG | 9.66 | 8.03 | – | – |
| GCUUUAUAGAUCCAUUUUAACAACAUGAGGAUCACCCAUGUGCAGGAUAUCGUUUGUUUUAUAUUCGAGAAGGGCAAAUUCAGC | 32.5 | 77.6 | – | – |
| GACAGACAUGAGGAUCACCCAUGUACAAACGUACAAGGAUAUGUGUGGAAACCGUACUAUACAGAAGGUGUCUGUC | – | – | 121 | 151 |
| CUUAGACAUGAGGAUCACCCAUGUCAGGAUAUCGUCUACCUGUGGAAACACAGGUAGACGAGAAGGGAUGUGUU | 51.6 | 41.4 | – | – |
| GUCCUCAGCGAGGAUAUCGGGCGGGUUUUUGUUUGAGAAGGCGUGACAUGAGGAUCACCCAUGUGGCGCGUGGG | 51.2 | 82.3 | – | – |
| CAAUUUAUAACAGGAUAUGUAAUACAAUAGUUAAUAGAAGGGUUUAAUACAUGAGGAUCACCCAUGUCAUGUGUCAUAAUUACC | 33 | 26 | – | – |
| GGGUACAUCGGAGGAUAUCAUGUAAAUACAUGAGGAUCACCCAUGUCGAUGGAGACACCGGAGAUUGAGAAGGCCGAUGUACCG | – | – | 643 | 23.5 |
| UUUGUUGUUGUGAGGAUAUCGUUGUUAUUUUGAAACGAGAAGGCACAUGAGGAUCACCCAUGUUUGUUGUUGGU | 52.1 | 195 | – | – |
| CUUAGUAUCUAGGAUAUCUAGUACAUAGUAUCUAGAGAAGGAGAUACAUGAGGAUCACCCAUGUUCUGUGUUCU | 23.9 | 68.7 | – | – |
| UGGUACUAGGGAGGAUAUGGGAAGAUACAUGAGGAUCACCCAUGUUUAACAAUGCCGAGAGGCAACUAGAAGGCCCUAGUACCU | – | – | 227 | 15.5 |
| AUCUUUAACAUAGGAUAUAGUAUGAAGGUUUAUUUAGAAGGAUGUCACAUGAGGAUCACCCAUGUAUUAGGAUUACCCAUGUAU | 30.1 | 23.1 | – | – |
| AACCAUGUCCGAGGAUAUCUGGAAACAUUUCCAAGAGAAGGCGGACAUGAGGAUCACCCAUGUCUCUCCUCAUCAAAUCCAAGU | 12.4 | 94.6 | – | – |
| AUUAAACAUGAGGAUCACCCAUGUCAACAAAGUCGAGGAUAUGGGCAUAUUAUCUUAUUUCCAGAAGGCGAAUAAU | – | – | 121 | 33.9 |

| Sequence | apparent Kd [1] [nM] | apparent Kd [2] [nM] | apparent Kd [3] [nM] | apparent Kd [4] [nM] |
| --- | --- | --- | --- | --- |
| AGAUUACGAGGAUAUCGAUUUUAGUACAUGAGGAUCACCCAUGUUAUCCAGGUCUCGUUUCGAGAAGGCGUGAUUC | 303 | 132 | – | – |
| GGUACUCAAAGAGUACCAAUACGAACAUGAGGAUCACCCAUGUAGGAUAUGCUACUCAAAGAGCAGCAGAAGGACAUGUGCCUA | 17.7 | 125 | – | – |
| CUGUUAUAGGUCCAUUUUUUCAACAUGAGGAUCACCCAUGUGCAGGAUAUCGUGUUAAUUUUCAUCGAGAAGGGCAUAGUCACG | 30.1 | 63.8 | – | – |
| CUCCGGCGUGUAGGAUAUGGAUCCGAUUAGGAUCCAGAAGGACAUGAGGAUCACCCAUGUACAUGUAAACAGUCAUCACCGGAC | 8.66 | 67.6 | – | – |
| GCAGCGACUGCAGGAUAUCAGCACGUGUAGUGCUGAGAAGGGCACAUGAGGAUCACCCAUGUGAUCAAUUAAUAGUCAUGCUGC | 7.23 | 15.9 | – | – |
| AAUUGACACGUAGGAUAUCGAUCUAUAUUAACUCGAGAAGGACGUACAUGAGGAUCACCCAUGUUUAAUGGAGUAGAUAUGUUG | 82.8 | 308 | – | – |
| AUCAGCUCGUCAGGAUAUAUGUCACUGCUUCGGCAGUGUGGUAAGAUUACAUGAGGAUCACCCAUGUAGAAGGGACGAGCUGAU | 6.12 | 6.9 | – | – |
| UGGACCGAGCUAUCGGUUGACUCGGAGGAUAUGACAUGAGGAUCACCCAUGUGGGAUCUAAAUUGUCAGAAGGCUGGUUCUGGG | 675 | 229 | – | – |
| AGCUGUGGCAGAGGAUAUACUACCAUAAUCCAUUGCAAAUAGCGAUGGACAUGAGGAUCACCCAUGUAGAAGGCUGUCUCAGCA | 68.2 | 275 | – | – |
| AGGCUCACAGGAUAUCUCCACGGUAACAUGAGGAUCACCCAUGUCUCAUUUUCUCGUGCAAGAGAAGGGUGAGCGG | 435 | 455 | – | – |
| CUGAGUAGUCAGGAUAUGCUGUACAAAAGUACAGCAGAAGGGAUUACAUGAGGAUCACCCAUGUUGUCUUCAUG | 160 | 316 | – | – |
| CUUUUGUGAGGAUAUCAGUAGUAAAAAAAUAAUAUUACUACUGAGAAGGCACAUGAGGAUCACCCAUGUUCCUC | 36 | 276 | – | – |
| AUAUGAUAGAUAGGAUAUACUAUGGUUGAAGAAGUAGAAGGAUCAAUUGGGAAAUGUACAUGAGGAUCACCCAUGUUAUGGGUU | – | – | 943 | 493 |
| CGUUGACAUGAGGAUCACCCAUGUCAGAUUUGGUCAGGAUAUGGUGUGGUUUGGCUAUUGCCAGAAGGGACGUUUG | – | – | 92.1 | 58.5 |
| CUUUUGUGAGGAUAUCAGUAGUAAUACAAUAGUAUUACUGCUGAGAAGGCACAUGAGGAUCACCCAUGUUCCUC | 59.9 | 284 | – | – |
| GUACUGAAGCUUUGCUUUAGUCGUACAUGAGGAUCACCCAUGUAGGAUAUGGUAGGCUAUGCUUACUAGAAGGAUAGAGUGAUC | 88.8 | 46.4 | – | – |
| AGUAUGCGAGGAUAUACAUGAGGAUCACCCAUGUGAGAGAUAAAAGUGAGAAAGACAAGUAGAAGGCGCGUACA | 61.9 | 451 | – | – |
| CUUUUGUGAGGAUAUCAGUAGUAAAUAAAUAAAAUUAAUACUGAGAAGGCACAUGAGGAUCACCCAUGUUCCUC | 33.1 | 162 | – | – |
| CUUUUGUGAGGAUAUUCGUAGUAGGUAAAUAAAACUAUUACGGAGAAGGCACAUGAGGAUCACCCAUGUUCCUU | 18.1 | 54.2 | – | – |

| Sequence | apparent Kd [1] [nM] | apparent Kd [2] [nM] | apparent Kd [3] [nM] | apparent Kd [4] [nM] |
| --- | --- | --- | --- | --- |
| UUAUACGUUGAGGAUAUGCGAAUUAGUAUAGUUGCAGAAGGCGAUACAUGAGGAUCACCCAUGUUCAUGGGCAU | 127 | 243 | – | – |
| GCUGCAAAGUAAGGAUAUGCCUAGGAAACCUAGGCAGAAGGUACAUGAGGAUCACCCAUGUUAACUCAAAGAGAAUAAAGCAGC | 16.8 | 28.6 | – | – |
| CUUUUGGGAGGAUAUUAGUAGUAAAUAAAUAAAAUUACUACUGAGAAGGCACAUGAGGAUCACCCAUGUUCCUC | 17.9 | 26.1 | – | – |
| ACUAGAUGAGGAUAUGCAUAUUUUCGUGUUCUUCUAGGUUAACAUGAGGAUCACCCAUGUAGAAGGCGUCUGGA | 19.6 | 37.7 | – | – |
| AUACUAAAUGAAGGAUAUCUAAGCAUAAACCUGAGAGAAGGUCAUUUUUACAUGAGGAUCACCCAUGUUGUGAUUAAUGGGUUA | 71.8 | 144 | – | – |
| AUAAUAAUAUAAGGAUAUACGUCACUGCGUCAGCAGUGUGGUAAGAUCACAUGAGGAUCACCCAUGUAGAAGGAUAAAUUAAAU | 12.4 | 9.22 | – | – |
| UAAGAUUAUGUAGGAUAUGGUUAUCUAUGUCUAGUUACUAGACAUAGAUAACCAGAAGGACAUGAGGAUCACCCAUGUUGAACG | 7.73 | 16.9 | – | – |
| ACAUGAGGAUCACCCAUGUGAAAGAAAUGGCUGACUUUGAGCUAGGAUAUUUGUGCAUAUCAAACGAAGAAGGAGCAUUACUGG | 22.2 | 21 | – | – |
| GCUGGUCGAGGAUAUACGUGACGUGCUUCGGCACGAGGUCUACAUGAGGAUCACCCAUGUAGAAGGCGACCAGC | 14.5 | 52.7 | – | – |
| CGUCCACAUGAGGAUCACCCAUGUCAGGAUAUACAAAUGCCAGGUCGCGGGCCAGGCGGUAGAAGGGACGUGGC | 23.1 | 18.6 | – | – |
| UCCCGGUAAGAAGGAUAUACAUGAGGAUCACCCAUGUAUUAAACAUAUACUGGCCGUGGCCUUGUGUAGAAGGUCUGUCGGUCA | 6.75 | 5.97 | – | – |
| UCCUGGCGAGGAUAUACAAUGUUUUUCGCGUGUUGUUGCGAACAUGAGGAUCACCCAUGUAGAAGGUGCUACUG | 278 | 225 | – | – |
| CCGCAAAUGCAGGAUAUCGUAUCGGAUACGAUACGAGAAGGGCGUACAUGAGGAUCACCCAUGUGUCCUAGCGG | 16.4 | 23.3 | – | – |
| AAAAGCAACACAGGAUAUAUCACGGGUGAUUUGAUAGAAGGGUGAGCGAAAGAGAGCAACAUGAGGAUCACCCAUGUAUGUUUG | – | – | 304 | 184 |
| AAAACACAUGAGGAUCACCCAUGUAUCUGGACCAUAGGAUAUCCGCGCCCACUAGGGUGUGGAGAAGGGUGAGCCC | – | – | 204 | 245 |
| AGUGUCGGCACAGGAUAUGAGAUGCCGGCAGACAUGAGGAUCACCCAUGUAAGCGAACCAGGCAGUCAGAAGGGUGAUCGACAA | – | – | 46.8 | 24.4 |
| AAUCAUUAUCGUUAUUUAUAUUAUUCAGAAGGACAAUUAAUAGCACAUGAGGAUCACCCAUGUUUGUAGGAUAUGAUGUUAUAC | – | – | 15.2 | 7.95 |
| UAUAUGUCAGGAUAUUAGUUGUGUUAGAAUUUAUCUUCUGCUGAGAAGGGACAUGAGGAUCACCCAUGUUCCUC | 14.5 | 16 | – | – |
